# MC4R ag barr: agonists of human melanocortin 4 receptor (MC4R) beta-arrestin; U2OS MC4R beta-arrestin complementation, luminescence; percent of melanotan II response, DMSO zero; activation, % at 8.9 µM; actives 0.98% (n = 360,000); AID 540308;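 active = activation above a per-plate cutoff, the mean activation of sample wells on that plate plus 3 SD, cut at about 8% in these data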
# Target sequence (P32245 whole entry, looked up): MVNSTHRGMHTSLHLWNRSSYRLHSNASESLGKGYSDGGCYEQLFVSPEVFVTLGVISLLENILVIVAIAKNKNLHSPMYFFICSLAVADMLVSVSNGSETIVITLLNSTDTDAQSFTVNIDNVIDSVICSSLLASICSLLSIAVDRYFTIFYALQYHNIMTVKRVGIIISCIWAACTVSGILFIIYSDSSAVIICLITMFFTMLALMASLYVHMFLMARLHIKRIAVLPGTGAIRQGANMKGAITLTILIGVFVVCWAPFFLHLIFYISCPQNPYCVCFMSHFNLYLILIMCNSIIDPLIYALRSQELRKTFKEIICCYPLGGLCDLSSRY
# CHOP UPR activ: apoptotic UPR (CHOP) activation | CHO-CHOP luciferase reporter, luminescence; percent of tunicamycin response over DMSO baseline | activation, % at 10 µM | actives 0.34% (n = 330,000) | AID 449763;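 active = at 10 µM dose, activation of 40% or more, normalized to positive control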;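 also: 100% = tunicamycin at 10 µg/mL and 0% = DMSO alone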
#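 System: CHO-CHOP luciferase reporter cell line; amount: 500 cells/well; buffer or medium: F12 medium containing 10% fetal bovine serum; incubation: 6 h compound exposure at 37 °C after overnight seeding; measured by: luciferase luminescence after 10 min with Steady-Glo reagent; evaluation: % reporter activation, DMSO baseline versus tunicamycin full activation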
# Bfl-1 A1 inh: inhibitors of the anti-apoptotic protein A1, read as caspase activation; MEF A1-2A-BIM cells, Caspase-Glo 3/7 luminescence, 3 h; percent of clofoctol response, vehicle zero; caspase activation, % (no concentration beside the values); actives 0.066% (n = 330,000); AID 2462;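 active = over half of replicate activation scores above 10%, or exactly half above 10 with the replicate mean above 10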
# UPR XBP1 act: adaptive UPR (XBP1) activation. actives 0.33% (n = 330,000). activation, % at 20 µM. CHO-XBP1 luciferase reporter, IRE1-XBP1 UPR activation, luminescence; percent of tunicamycin response, DMSO as zero;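 active = versus positive control, 20 µM dose yields 30% or more activation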;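 also: 100% = tunicamycin at 10 µg/mL and 0% = DMSO only wells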
#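 incubation = overnight seeding at 37 °C, 6 h compound treatment at 37 °C | assay system = CHO-XBP1 cells stably carrying IRE1-XBP1-driven luciferase reporter | input = 1000 cells per well | detection = luciferase luminescence | dosing = single point, 20 µM final compound, 1% DMSO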
# MC4R antag cAMP: blocks human MC4R cAMP signaling; P32245; MC4R-expressing cells, MTII-stimulated cAMP, LANCE TR-FRET; inhibition, % at 6.5 µM; actives 0.48% (n = 360,000); AID 540295;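 active = inhibition above its plate's cutoff, the mean of tested wells on that plate plus 3 SD, cut at about 29% in these data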;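 also: 0% = Melanotan II alone and 100% = Melanotan II plus saturating MCL0020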
#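 Assay system: human MC4R-expressing U2OS cells; reagent: Melanotan II stimulation of cells; dosing: 6.5 µM single dose; timing: compound 30 min, challenge 1 h, detection 1 h; signal: TR-FRET cAMP assay; replicates: one well per compound, no replicates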
# UPR CHOP confirm: confirmation of apoptotic unfolded protein response (CHOP) activators; actives 64% (n = 1,000); activation, % at 10 µM; CHO-CHOP cells, CHOP-luciferase reporter luminescence; percent of tunicamycin response, DMSO as zero; shares compounds with CHOP UPR activ; in the data active = activation above about 33%;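 also: 0% = DMSO wells and 100% = tunicamycin 10 µg/mL wells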
# UPR XBP1 confirm: adaptive UPR (XBP1) activation, confirmed. shares compounds with UPR XBP1 act. CHO-XBP1 IRE1-XBP1 luciferase reporter, luminescence. activation, % at 20 µM. actives 63% (n = 1,000). AID 485299;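 active = reporter signal at least 30% of the positive control's activation in two or more of four replicate wells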;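 also: plate controls were DMSO negative control for no effect and tunicamycin 10 µg/mL positive control for full effect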
# U2OS cAMP counter: U2OS forskolin cAMP inhibition counter-screen | shares compounds with MC4R antag cAMP | parental U2OS, LANCE TR-FRET | inhibition, % at 6.5 µM | actives 26% (n = 1,600) | AID 602193;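 active = mean inhibition over triplicates above the low-control well mean plus 3 SD, set per campaign, cut at about 13% in these data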;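 also: signal is single emission at 671 nm which falls as cellular cAMP rises; 0% = forskolin-stimulated wells and 100% = buffer without forskolin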
# MC4R cAMP antag: human MC4R cAMP antagonism confirmation. inhibition, % at 6.5 µM. shares compounds with MC4R antag cAMP. MC4R-expressing cells, MTII-stimulated cAMP, TR-FRET. actives 27% (n = 1,600); in the data active = inhibition above about 29%;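 also: 0% = agonist stimulated wells alone and 100% = agonist stimulated wells plus saturating reference antagonist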
# Starred values were filed as active, the others as inactive; / = not tested or not shown. Rows were chosen to be rich in hits. Some 2% of all compounds tested hit in one or more screens of this group.
SMILES,MC4R ag barr,CHOP UPR activ,Bfl-1 A1 inh,UPR XBP1 act,MC4R antag cAMP,UPR XBP1 confirm,U2OS cAMP counter,MC4R cAMP antag,others
COc1ccc(/C=N\N=C(N)N)cc1,-1.1,0.2,0.3,0.2,13.9,/,/,/,
O=C(/C=C/c1ccccc1)N1Cc2ccccc2-n2nncc2C1,-0.3,/,/,/,-0.1,/,/,/,
NS(=O)(=O)c1ccc(N=Cc2c(O)n(C3CCCCC3)c(=O)n(C3CCCCC3)c2=O)cc1,-0.3,2.9,0.0,46.0*,2.3,40.4*,/,/,
CC12CCC3C(CC=C4CC5(CCC43C)OCCO5)C1CCC2=O (stereo not given),-0.4,0.5,0.9,-0.6,29.8*,/,-0.4,4.9,
O=C1NC(=O)C(=Cc2ccc(-c3ccc(F)cc3O)o2)C(=O)N1,1.6,12.6,0.0,9.4,53.5*,/,13.2*,29.5*,
NC(=O)c1ccc(N=Cc2c(O)n(Cc3ccco3)c(=O)[nH]c2=O)cc1,0.9,-0.2,0.6,0.0,-10.4,/,/,/,
CC1=Nc2ccccc2/C1=C/c1c(O)[nH]c(=O)[nH]c1=O,-0.2,2.4,0.0,-4.5,5.2,/,/,/,
O=C1NC(=O)C(=Cc2cn(CCOc3ccc4c(c3)OCO4)c3ccccc23)C(=O)N1,-0.1,11.2,-0.7,31.4*,1.8,79.3*,/,/,
CCCNC(=O)c1c(N)n(Cc2ccc3c(c2)OCO3)c2nc3ccccc3nc12,0.5,0.5,-1.0,9.4,-19.6,/,/,/,
CCCC[C@@H](C)C[C@@H](C)C(=O)N(C)[C@@H](CC(C)C)C(=O)N[C@H](C(=O)N(C)[C@H](C(=O)N1C[C@@H](O)C[C@H]1C(=O)N1C(=O)C=C[C@@H]1C)C(C)C)C(C)OC(C)=O (stereo not given in full),1.6,73.0*,/,50.8*,-18.6,74.0*,/,/,UPR CHOP confirm=46.1*
CCc1ccc(N2C(=O)NC(=O)/C(=C\c3cccn3CCOc3ccc(C(C)C)cc3)C2=O)cc1,-2.1,23.1,-0.5,51.4*,14.4,41.4*,/,/,
Clc1ccc(C(c2ccc(Cl)cc2)n2cc[n+](CC(OCc3ccc(Cl)cc3Cl)c3ccc(Cl)cc3Cl)c2)cc1 (stereo not given),0.5,0.6,0.0,-10.9,61.2*,/,20.1*,71.3*,
Oc1c(Cl)cccc1Cc1cc(Cl)cc(Cl)c1O,2.4,/,/,/,3.4,/,/,/,
O=C1NC(=O)N(Cc2ccc(F)cc2)C(=O)/C1=C/c1cccs1,-1.4,8.1,0.8,38.6*,68.2*,39.9*,10.1,6.3,
O=C1NC(=O)N(Cc2ccccc2Cl)C(=O)/C1=C/c1cccs1,-2.8,52.4*,0.2,47.5*,35.8*,74.0*,16.5*,29.7*,UPR CHOP confirm=49.9*
CC(=O)OC1CC2OC3C=C(C)CCC3(C)C1(C)C21CO1 (stereo not given),0.0,/,/,/,1.1,/,/,/,
Cc1nn(Cc2ccccc2)c(C)c1C=C1C(=O)NC(=S)NC1=O,-0.1,6.6,-0.6,-2.5,7.4,/,/,/,
CCCCCCn1c(O)c(C=NC2CCCCC2N)c(=O)[nH]c1=O (stereo not given),/,-0.8,0.2,30.1*,/,14.3,/,/,
CCN(CCCl)c1cc(CN(C)C)cc(NC(=O)c2ccc(C(=O)Nc3cc(CN(C)C)cc(N(CC)CCCl)c3)cc2)c1,-0.5,/,/,/,-0.6,/,/,/,
COC1C(O)C(C)OC(OC2C(Oc3cccc4c(O)c5c(=O)oc6ccc(C)c7c(=O)oc(c34)c5c67)OC(C)C(O)C2O)C1O (stereo not given),0.8,/,/,/,14.9,/,/,/,
NC(N)=N/N=C/c1ccc(N(c2ccccc2)c2ccccc2)cc1,3.8,74.2*,-0.2,61.8*,9.8,2.9,/,/,UPR CHOP confirm=31.1
COC(=O)C1=C(c2cccc(OCc3ccccc3)c2)C[C@@H]2CC[C@H]1N2C(=O)NCc1cc(C)oc1C(F)(F)F,-1.3,1.9,-1.4,-0.3,24.1,/,/,/,
Cc1cc(/C=C2\C(=O)NC(=O)N(Cc3ccco3)C2=O)c(C)n1-c1ccc(O)cc1,1.1,4.7,-0.3,2.5,30.2*,/,2.0,8.5,
O=P(Nc1ccccc1)(Oc1ccccc1)Oc1ccccc1,2.3,-0.5,0.4,4.2,5.2,/,/,/,
CN(C)c1ccc(/C=C/[N+](=O)[O-])cc1,-0.9,18.3,1.5,58.6*,-14.4,32.9*,/,/,
SMILES,MC4R ag barr,CHOP UPR activ,Bfl-1 A1 inh,UPR XBP1 act,MC4R antag cAMP,UPR XBP1 confirm,U2OS cAMP counter,MC4R cAMP antag,others
Cc1cc([N+](=O)[O-])c2ccccc2[n+]1[O-],-2.5,-4.1,0.3,-6.1,31.4*,/,12.3,30.8*,
O=C1NC(=O)C(=Cc2ccc(-c3ccc(Cl)cc3)o2)C(=O)N1,0.8,71.3*,1.4,0.4,43.7*,/,41.5*,68.2*,UPR CHOP confirm=74.8*
Cc1ccccc1N1C(=O)NC(=O)/C(=C\c2cnn(-c3ccccc3)c2)C1=O,-2.5,35.4,0.0,11.8,41.4*,/,13.8*,13.7,
Clc1ccc(COC(Cn2ccnc2)c2ccc(Cl)cc2Cl)cc1 (stereo not given),-1.3,0.6,0.0,-5.7,2.5,/,/,/,
Cc1ccc(/C=C2\C(=O)NC(=O)N(Cc3ccccc3Cl)C2=O)o1,-2.0,3.7,1.7,18.7,28.4,/,/,/,
NC(Cc1ccc(Cl)cc1)c1csc(Nc2ncccn2)n1 (stereo not given),1.0,/,/,/,-0.5,/,/,/,
O=c1[nH]c(O)c(/C=C2/C=CC(c3cc(Cl)ccc3Cl)=N2)c(=O)[nH]1,-1.7,13.0,-0.3,68.0*,25.1,110.8*,/,/,
Cc1ccc(-n2c(C)cc(/C=C3/C(=O)NC(=O)N(Cc4ccco4)C3=O)c2C)cc1,-1.4,2.5,-0.2,1.1,2.9,/,/,/,
COC(=O)C1=C(C(=O)OC)SC2(S1)C(C(=O)OC)=C(C(=O)OC)Sc1c2ssc1=O,-4.6,/,/,/,-40.1,/,/,/,
Cc1ccc(Cn2nc(C)c(C=O)c2Cl)cc1,-0.1,0.6,0.3,-2.1,30.6*,/,-5.0,-6.2,
COc1ccc(CC2=NCCc3cc(OC)c(OC)cc32)cc1OC,0.8,/,/,/,5.9,/,/,/,

# Compound activity as filed in PubChem BioAssay.
